From ChEMBL document CHEMBL5678818, “Discovery of potent SOS1 inhibitors that block RAS activation via disruption of the RAS-SOS1 interaction” (Proc Natl Acad Sci U S A, 2019)
Activity calls are given as the source filed them. No cut-off for these calls is given here.

How the values were obtained:
[1] = biological target: Son of sevenless homolog 2 (Homo sapiens, UniProt Q07890); experiment: Inhibition of N-terminal His10-tagged wild-type recombinant human SOS2 catalytic domain (564 to 1043 residues) expressed in Escherichia coli assessed as reduction in KRAS G12C mutant activation preincubated for 10 mins with KRAS followed by SOS2 addition measured after 30 mins in presence of EDA-GTP-DY-647P1 by HTRF analysis
MOLM-13 = experiment: Antiproliferative activity against human MOLM-13 cells assessed as inhibition of cell viability incubated for 72 hrs by Cell Titer Glo assay; assay type: functional, cell-based; settings: MOLM-13, 72 h
[2] = biological target: T1, Guanine nucleotide exchange factor DBS (Homo sapiens, UniProt O15068); experiment: Inhibition of human DBS assessed as reduction in CDC42 activation preincubated for 1 min with CDC42 followed by DBS addition measured after 20 mins in presence of EDA-GTP-DY-647P1 by HTRF analysis
T1 sequence (O15068 whole entry): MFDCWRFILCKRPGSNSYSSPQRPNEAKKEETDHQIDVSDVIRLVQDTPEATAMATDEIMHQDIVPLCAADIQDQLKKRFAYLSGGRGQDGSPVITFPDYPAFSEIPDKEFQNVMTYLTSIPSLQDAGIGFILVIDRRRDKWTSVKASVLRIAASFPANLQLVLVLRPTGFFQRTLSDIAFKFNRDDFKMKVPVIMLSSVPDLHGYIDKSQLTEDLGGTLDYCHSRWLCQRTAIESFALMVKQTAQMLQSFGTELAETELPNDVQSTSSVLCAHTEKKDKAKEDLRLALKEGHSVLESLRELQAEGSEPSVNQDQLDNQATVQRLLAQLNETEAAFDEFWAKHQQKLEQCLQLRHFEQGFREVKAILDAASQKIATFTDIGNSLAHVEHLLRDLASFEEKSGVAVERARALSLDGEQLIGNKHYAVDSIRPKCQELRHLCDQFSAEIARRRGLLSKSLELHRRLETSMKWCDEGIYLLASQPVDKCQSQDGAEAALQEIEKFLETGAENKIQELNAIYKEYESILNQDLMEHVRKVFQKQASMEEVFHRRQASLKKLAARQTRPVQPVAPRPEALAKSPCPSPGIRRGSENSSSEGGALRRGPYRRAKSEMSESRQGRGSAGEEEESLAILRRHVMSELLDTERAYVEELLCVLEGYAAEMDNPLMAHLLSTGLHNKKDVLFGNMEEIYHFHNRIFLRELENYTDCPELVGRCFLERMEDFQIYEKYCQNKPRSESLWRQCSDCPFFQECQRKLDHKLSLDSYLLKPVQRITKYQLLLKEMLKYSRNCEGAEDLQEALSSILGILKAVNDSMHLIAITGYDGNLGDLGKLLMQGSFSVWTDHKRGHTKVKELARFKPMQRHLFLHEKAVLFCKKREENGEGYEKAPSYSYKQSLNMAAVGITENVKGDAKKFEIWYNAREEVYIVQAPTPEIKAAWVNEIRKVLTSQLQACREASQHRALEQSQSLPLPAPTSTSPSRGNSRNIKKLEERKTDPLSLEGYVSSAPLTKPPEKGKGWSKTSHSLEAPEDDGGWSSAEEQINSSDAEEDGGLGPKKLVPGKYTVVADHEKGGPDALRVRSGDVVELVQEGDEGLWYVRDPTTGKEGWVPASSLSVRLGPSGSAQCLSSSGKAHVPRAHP

K562 [3] = experiment: Antiproliferative activity against human K562 cells assessed as inhibition of cell viability incubated for 72 hrs by Cell Titer Glo assay; assay type: functional, cell-based; settings: K562, 72 h
In short: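 K-562 cells (wild-type KRAS, sourced from ATCC) were tested for antiproliferative response.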

[4] = biological target: Epidermal growth factor receptor (Homo sapiens, UniProt P00533); experiment: Inhibition of human EGFR using biotin-aminohexyl-AEEEEYFELVAKKK as substrate preincubated for 15 mins followed by substrate/ATP addition measured after 20 mins by FRET assay
[5] = biological target: T2, Son of sevenless homolog 1 (Homo sapiens) (UniProt Q07889); experiment: Stabilization of N-terminal His10-tagged wild-type recombinant human SOS1 catalytic domain (564 to 1049 residues) expressed in Escherichia coli assessed as change in melting temperature at 100 uM with heating from 25 to 85 degreeC by thermal shift assay
T2 sequence (whole entry): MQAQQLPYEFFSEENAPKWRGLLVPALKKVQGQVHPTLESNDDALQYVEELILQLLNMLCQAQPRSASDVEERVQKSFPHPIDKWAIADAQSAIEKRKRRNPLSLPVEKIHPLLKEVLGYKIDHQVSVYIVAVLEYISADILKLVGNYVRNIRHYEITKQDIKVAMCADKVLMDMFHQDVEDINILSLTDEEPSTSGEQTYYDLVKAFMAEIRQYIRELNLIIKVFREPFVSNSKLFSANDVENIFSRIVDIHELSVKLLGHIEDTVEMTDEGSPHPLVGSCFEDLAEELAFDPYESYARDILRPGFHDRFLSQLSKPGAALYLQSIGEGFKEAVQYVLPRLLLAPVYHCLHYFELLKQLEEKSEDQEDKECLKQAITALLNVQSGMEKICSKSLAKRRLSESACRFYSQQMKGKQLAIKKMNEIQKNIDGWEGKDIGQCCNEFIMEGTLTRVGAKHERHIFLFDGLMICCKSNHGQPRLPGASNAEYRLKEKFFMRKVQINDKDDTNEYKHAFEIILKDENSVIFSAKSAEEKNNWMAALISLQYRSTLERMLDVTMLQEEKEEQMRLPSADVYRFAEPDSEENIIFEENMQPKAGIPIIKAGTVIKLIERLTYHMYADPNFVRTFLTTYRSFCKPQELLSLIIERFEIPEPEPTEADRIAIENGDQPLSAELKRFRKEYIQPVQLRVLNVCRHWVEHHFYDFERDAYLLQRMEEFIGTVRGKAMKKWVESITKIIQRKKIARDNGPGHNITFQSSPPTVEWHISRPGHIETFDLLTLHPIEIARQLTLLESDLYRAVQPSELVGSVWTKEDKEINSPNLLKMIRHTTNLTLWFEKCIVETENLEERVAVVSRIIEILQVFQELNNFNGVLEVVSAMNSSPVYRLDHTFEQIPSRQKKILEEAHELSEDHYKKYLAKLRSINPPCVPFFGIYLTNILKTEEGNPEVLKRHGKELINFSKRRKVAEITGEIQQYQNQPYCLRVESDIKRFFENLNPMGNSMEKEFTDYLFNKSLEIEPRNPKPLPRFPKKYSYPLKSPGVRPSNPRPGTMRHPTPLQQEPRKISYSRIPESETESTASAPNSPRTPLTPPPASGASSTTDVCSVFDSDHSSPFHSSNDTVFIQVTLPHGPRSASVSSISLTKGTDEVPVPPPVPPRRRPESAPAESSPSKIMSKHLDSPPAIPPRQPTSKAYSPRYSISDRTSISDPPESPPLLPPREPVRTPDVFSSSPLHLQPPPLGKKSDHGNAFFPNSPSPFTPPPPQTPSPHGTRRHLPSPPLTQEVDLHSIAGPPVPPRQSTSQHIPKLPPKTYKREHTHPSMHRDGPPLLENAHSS

[6] = biological target: GTPase KRas (Homo sapiens) (UniProt P01116); experiment: Stabilization of N-terminal His10-tagged wild-type recombinant human KRAS (1 to 169 residues) expressed in Escherichia coli assessed as change in melting temperature at 100 uM with heating from 25 to 85 degreeC by thermal shift assay
NCI-H358 = experiment: Antiproliferative activity against human NCI-H358 cells assessed as inhibition of cell viability incubated for 72 hrs by Cell Titer Glo assay; assay type: functional, cell-based; settings: NCI-H358, 72 h
In short: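 NCI-H358 cells (KRAS G12C mutant) were sourced from ATCC.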

[7] = test system: GTPase KRas (Homo sapiens), P01116 [G12C]; experiment: Stabilization of N-terminal GST-tagged recombinant human KRAS G12C mutant (1 to 169 residues) expressed in Escherichia coli assessed as change in melting temperature at 100 uM with heating from 25 to 85 degreeC by thermal shift assay
Homo sapiens [8] = species on record: Homo sapiens; experiment: Stabilization of N-terminal His10-tagged 15N-labeled recombinant human KRAS G12C/C118S mutant (1 to 169 residues) expressed in Escherichia coli/N-terminal His10-tagged wild-type recombinant human SOS1 catalytic domain (564 to 1049 residues) expressed in Escherichia coli at 1 mM incubated for 30 mins by 2D-NMR analysis
[9] = test system: GTPase KRas (Homo sapiens), P01116 [G12C]; experiment: Binding affinity to N-terminal GST-tagged recombinant human KRAS G12C mutant (1 to 169 residues) expressed in Escherichia coli at 200 uM by STD-NMR analysis
Homo sapiens [10] = species on record: Homo sapiens; experiment: Stabilization of N-terminal His10-tagged recombinant human KRAS G12C/C118S mutant (1 to 169 residues) expressed in Escherichia coli/Series S C1 sensor chip-immobilized biotinylated N-terminal His10-tagged wild-type recombinant human SOS1 catalytic domain (564 to 1049 residues) expressed in Escherichia coli at 100 to 500 uM measured for 360 secs by SPR analysis; settings: dose 100-500 µM, time 360.0 sec
In short: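 SOS1cat is immobilized on the chip, and 250 nM KRASG12C_C118S is flowed over with or without test compound. Compound alone at 100, 250 and 500 µM is also injected to gauge unspecific binding to SOS1cat. Buffer injection serves as the blank.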

Homo sapiens [11] = species on record: Homo sapiens; experiment: Stabilization of N-terminal His10-tagged recombinant human KRAS G12C/C118S mutant (1 to 169 residues) expressed in Escherichia coli/N-terminal His10-tagged wild-type recombinant human SOS1 catalytic domain (564 to 1049 residues) expressed in Escherichia coli by HTRF analysis
In short: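 HTRF equilibrium-binding read-out of KRASG12C_C118S with SOS1cat, detected by fluorescently labelled antibodies including a terbium donor. Signal normalized with DMSO control as 100% and no-SOS1cat wells as 0%. Data are mean ± SD, n = 4.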

[12] = biological target: T2, Son of sevenless homolog 1 (Homo sapiens); experiment: Binding affinity to N-terminal His10-tagged wild-type recombinant human SOS1 catalytic domain (564 to 1049 residues) expressed in Escherichia coli at 200 uM by STD-NMR analysis
[13] = test system: SOS1-KRAS (Homo sapiens), Q07889+P01116 [G12C]; experiment: Binding affinity to N-terminal GST-tagged recombinant human KRAS G12C mutant (1 to 169 residues) expressed in Escherichia coli/N-terminal His10-tagged wild-type recombinant human SOS1 catalytic domain (564 to 1049 residues) expressed in Escherichia coli at 200 uM by STD-NMR analysis
K562 [14] = experiment: Effect on total ERK level in human K562 cells incubated for 60 mins by HTRF analysis; assay type: functional, cell-based
In short: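 K-562 cells (wild-type KRAS) were sourced from ATCC. Cells were incubated with compound for 60 min, and total ERK was quantified alongside pERK.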

KG-1 = experiment: Antiproliferative activity against human KG-1 cells assessed as inhibition of cell viability incubated for 72 hrs by Cell Titer Glo assay; assay type: functional, cell-based
Calu-1 [15] = experiment: Antiproliferative activity against human Calu-1 cells assessed as inhibition of cell viability incubated for 72 hrs by Cell Titer Glo assay; assay type: functional, cell-based; settings: Calu-1, 72 h
THP-1 = experiment: Antiproliferative activity against human THP-1 cells assessed as inhibition of cell viability incubated for 72 hrs by Cell Titer Glo assay; assay type: functional, cell-based
Calu-1 [16] = experiment: Effect on total ERK level in human Calu-1 cells incubated for 24 hrs by HTRF analysis; assay type: functional, cell-based
In short: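 Calu-1 cells carry two KRAS G12C alleles and were sourced from CLS. Total and pERK levels were both analyzed after compound treatment.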

[17] = biological target: T2, Son of sevenless homolog 1 (Homo sapiens); experiment: Inhibition of SOS1 in human Calu-1 cells assessed as pERK level incubated for 24 hrs by HTRF analysis relative to control; assay type: cell-based; design: scale not given: the % may be the effect or the level left

Row | Compound | IC50 [1] [µM] | IC50 [2] [µM] | IC50 (K562 [3]) [µM] | IC50 [4] [µM] | ΔTm [5] [°C] | ΔTm [6] [°C] | IC50 (NCI-H358) [µM] | ΔTm [7] [°C] | Activity (Homo sapiens [8]) | Activity (Homo sapiens [10]) | Activity (Homo sapiens [11]) | also measured
1 | CNCc1ccccc1-c1csc([C@H](C)Nc2nc(C)nc3cc(OC)c(OC)cc23)c1 [BAY-294] | > 20 | > 20 | 7.5 | > 20 | 0.28 | -0.05 | 3.39 | -0.6 |  |  |  | IC50 (MOLM-13): 7.57 µM
2 | NCc1nn(-c2ccccc2)c2c1CCC2 |  |  |  |  |  |  |  |  | Active | Active | Active | Activity [9]: inactive; Activity [12]: inactive; Activity [13]: Active
3 | O=C(CO)N1CCc2ccccc2C1 |  |  |  |  |  |  |  |  | inactive | inactive | inactive | 
4 | CNCc1ccccc1-c1csc(C(C)Nc2nc(C)nc3cc(OC)c(OC)cc23)c1 (stereo not given) | > 20 | > 20 | 1.1 | > 20 | 2.96 | -0.67 | 2.66 | -0.57 |  |  |  | Activity (K562 [14]): inactive; Activity (KG-1): Active; IC50 (Calu-1 [15]): 2.05 µM; Activity (THP-1): Active; Activity (Calu-1 [16]): inactive
5 | C=CC(=O)N1CC(N2CCN(C(=O)CNc3cc(C4(C)CC4)c(Cl)cc3O)CC2)C1 |  |  |  |  |  |  |  |  |  |  |  | Activity [17]: 50%
6 | NCCCc1ccc(Cl)cc1 |  |  |  |  |  |  |  |  | Active | Active | Active | 
